Source: ChEMBL document CHEMBL4689842, “EUbOPEN Chemogenomics Library wave 1” (2021)

System: Fibroblast
Test: Multiplex assay against human fibroblast
Assay type: toxicity, cell-based
Summary of the method: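 Live cells were stained at seeding with Hoechst33342, BioTracker Green Microtubule Cytoskeleton Dye, MitoTracker Red and Annexin V Alexa Fluor 680. Following compound addition, they were imaged on a CQ1 microscope at 37°C and 5% CO2 and gated by CellPathfinder machine learning into Hoechst high-intensity objects or normal cells, with normal cells split into healthy, pyknosed or fragmented nuclei and pyknosed cells into mitotic or apoptotic. Tubulin, mitochondrial-mass and membrane-permeability phenotypes are per cents of healthy-nucleus cells.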

[1] = 12 h, 1 µM, compound concentration 1 uM, replicate 1
[2] = 12 h, 1 µM, compound concentration 1 uM, replicate 2
[3] = 12 h, 10 µM, compound concentration 10 uM, replicate 1
[4] = 12 h, 10 µM, compound concentration 10 uM, replicate 2
[5] = 24 h, 1 µM, compound concentration 1 uM, replicate 1
[6] = 24 h, 1 µM, compound concentration 1 uM, replicate 2
[7] = 24 h, 10 µM, compound concentration 10 uM, replicate 1
[8] = 24 h, 10 µM, compound concentration 10 uM, replicate 2
[9] = 48 h, 1 µM, compound concentration 1 uM, replicate 1
[10] = 48 h, 1 µM, compound concentration 1 uM, replicate 2
[11] = 48 h, 10 µM, compound concentration 10 uM, replicate 1
[12] = 48 h, 10 µM, compound concentration 10 uM, replicate 2

## Nc1nc2c(c(N3CCNCC3)n1)CCC1=C2[C@@H]2CCCC[C@@H]2O1
[1]
  Population Apoptotic (%): 67%
  Population Fragmented Nuclei (%): 37%
  Population Healthy Nuclei (%): 42%
  Population Hoechst High Intensity Objects (%): 15%
  Population Membrane Permeable-Phenotype (%): 10%
  Population Mitochondria Different-Phenotype (%): 1%
  Population Mitotic Cells (%): 32%
  Population Normal (%): 84%
  Population Pyknosed Nuclei (%): 20%
  Population Tubulin-Different-Phenotype (%): 20%
  Total Cell Count: 182
[2]
  Population Apoptotic (%): 0%
  Population Fragmented Nuclei (%): 20%
  Population Healthy Nuclei (%): 61%
  Population Membrane Permeable-Phenotype (%): 8%
  Population Mitochondria Different-Phenotype (%): 27%
  Population Mitotic Cells (%): 100%
  Population Pyknosed Nuclei (%): 18%
  Population Tubulin-Different-Phenotype (%): 21%
  Total Cell Count: 71
[3]
  Population Apoptotic (%): 56%
  Population Fragmented Nuclei (%): 22%
  Population Healthy Nuclei (%): 34%
  Population Hoechst High Intensity Objects (%): 42%
  Population Membrane Permeable-Phenotype (%): 4%
  Population Mitochondria Different-Phenotype (%): 13%
  Population Mitotic Cells (%): 43%
  Population Normal (%): 57%
  Population Pyknosed Nuclei (%): 43%
  Population Tubulin-Different-Phenotype (%): 52%
  Total Cell Count: 220
[4]
  Population Apoptotic (%): 27%
  Population Fragmented Nuclei (%): 9%
  Population Healthy Nuclei (%): 68%
  Population Hoechst High Intensity Objects (%): 3%
  Population Membrane Permeable-Phenotype (%): 25%
  Population Mitochondria Different-Phenotype (%): 87%
  Population Mitotic Cells (%): 72%
  Population Normal (%): 96%
  Population Pyknosed Nuclei (%): 21%
  Population Tubulin-Different-Phenotype (%): 92%
  Total Cell Count: 106
[5]
  Population Apoptotic (%): 55%
  Population Fragmented Nuclei (%): 30%
  Population Healthy Nuclei (%): 50%
  Population Hoechst High Intensity Objects (%): 24%
  Population Membrane Permeable-Phenotype (%): 21%
  Population Mitochondria Different-Phenotype (%): 2%
  Population Mitotic Cells (%): 44%
  Population Normal (%): 75%
  Population Pyknosed Nuclei (%): 19%
  Population Tubulin-Different-Phenotype (%): 47%
  Total Cell Count: 198
[6]
  Population Apoptotic (%): 20%
  Population Fragmented Nuclei (%): 22%
  Population Healthy Nuclei (%): 57%
  Population Hoechst High Intensity Objects (%): 8%
  Population Membrane Permeable-Phenotype (%): 6%
  Population Mitochondria Different-Phenotype (%): 20%
  Population Mitotic Cells (%): 80%
  Population Normal (%): 91%
  Population Pyknosed Nuclei (%): 20%
  Population Tubulin-Different-Phenotype (%): 16%
  Total Cell Count: 82
[7]
  Population Apoptotic (%): 57%
  Population Fragmented Nuclei (%): 20%
  Population Healthy Nuclei (%): 36%
  Population Hoechst High Intensity Objects (%): 45%
  Population Membrane Permeable-Phenotype (%): 12%
  Population Mitochondria Different-Phenotype (%): 16%
  Population Mitotic Cells (%): 42%
  Population Normal (%): 55%
  Population Pyknosed Nuclei (%): 43%
  Population Tubulin-Different-Phenotype (%): 43%
  Total Cell Count: 240
[8]
  Population Apoptotic (%): 33%
  Population Fragmented Nuclei (%): 8%
  Population Healthy Nuclei (%): 46%
  Population Hoechst High Intensity Objects (%): 2%
  Population Membrane Permeable-Phenotype (%): 22%
  Population Mitochondria Different-Phenotype (%): 79%
  Population Mitotic Cells (%): 66%
  Population Normal (%): 97%
  Population Pyknosed Nuclei (%): 45%
  Population Tubulin-Different-Phenotype (%): 69%
  Total Cell Count: 109
[9]
  Population Apoptotic (%): 71%
  Population Fragmented Nuclei (%): 44%
  Population Healthy Nuclei (%): 45%
  Population Hoechst High Intensity Objects (%): 34%
  Population Membrane Permeable-Phenotype (%): 10%
  Population Mitochondria Different-Phenotype (%): 1%
  Population Mitotic Cells (%): 28%
  Population Normal (%): 65%
  Population Pyknosed Nuclei (%): 10%
  Population Tubulin-Different-Phenotype (%): 22%
  Total Cell Count: 296
[10]
  Population Apoptotic (%): 41%
  Population Fragmented Nuclei (%): 34%
  Population Healthy Nuclei (%): 56%
  Population Membrane Permeable-Phenotype (%): 13%
  Population Mitochondria Different-Phenotype (%): 2%
  Population Mitotic Cells (%): 58%
  Population Pyknosed Nuclei (%): 9%
  Population Tubulin-Different-Phenotype (%): 36%
  Total Cell Count: 204
[11]
  Population Apoptotic (%): 41%
  Population Fragmented Nuclei (%): 20%
  Population Healthy Nuclei (%): 50%
  Population Hoechst High Intensity Objects (%): 49%
  Population Membrane Permeable-Phenotype (%): 6%
  Population Mitochondria Different-Phenotype (%): 11%
  Population Mitotic Cells (%): 58%
  Population Normal (%): 50%
  Population Pyknosed Nuclei (%): 29%
  Population Tubulin-Different-Phenotype (%): 58%
  Total Cell Count: 244
[12]
  Population Apoptotic (%): 38%
  Population Fragmented Nuclei (%): 27%
  Population Healthy Nuclei (%): 49%
  Population Hoechst High Intensity Objects (%): 47%
  Population Membrane Permeable-Phenotype (%): 9%
  Population Mitochondria Different-Phenotype (%): 10%
  Population Mitotic Cells (%): 61%
  Population Normal (%): 52%
  Population Pyknosed Nuclei (%): 23%
  Population Tubulin-Different-Phenotype (%): 52%
  Total Cell Count: 215
